Source: ChEMBL document CHEMBL1141565, “Discovery of disubstituted cyclohexanes as a new class of CC chemokine receptor 2 antagonists” (J Med Chem, 2008)

What was measured:
[1] = molecular target: T1, C-C chemokine receptor type 3 (Homo sapiens) (UniProt P51677); assay: Binding affinity for human CCR3 at 10 uM
T1 sequence (whole entry): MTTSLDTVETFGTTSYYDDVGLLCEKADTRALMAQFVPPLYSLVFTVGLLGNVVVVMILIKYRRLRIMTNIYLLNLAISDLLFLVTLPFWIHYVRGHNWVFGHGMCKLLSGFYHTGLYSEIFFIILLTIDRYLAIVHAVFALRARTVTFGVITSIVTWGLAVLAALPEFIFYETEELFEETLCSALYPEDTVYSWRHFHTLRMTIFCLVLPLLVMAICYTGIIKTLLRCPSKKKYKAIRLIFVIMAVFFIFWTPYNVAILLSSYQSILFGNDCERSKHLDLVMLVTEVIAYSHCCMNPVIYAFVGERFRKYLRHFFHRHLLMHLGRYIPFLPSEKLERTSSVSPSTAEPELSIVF

[2] = molecular target: T2, C-C chemokine receptor type 2 (Homo sapiens, UniProt P41597); assay: Displacement of radiolabeled MCP1 from human CCR2 in PBMCs
T2 sequence (P41597 whole entry): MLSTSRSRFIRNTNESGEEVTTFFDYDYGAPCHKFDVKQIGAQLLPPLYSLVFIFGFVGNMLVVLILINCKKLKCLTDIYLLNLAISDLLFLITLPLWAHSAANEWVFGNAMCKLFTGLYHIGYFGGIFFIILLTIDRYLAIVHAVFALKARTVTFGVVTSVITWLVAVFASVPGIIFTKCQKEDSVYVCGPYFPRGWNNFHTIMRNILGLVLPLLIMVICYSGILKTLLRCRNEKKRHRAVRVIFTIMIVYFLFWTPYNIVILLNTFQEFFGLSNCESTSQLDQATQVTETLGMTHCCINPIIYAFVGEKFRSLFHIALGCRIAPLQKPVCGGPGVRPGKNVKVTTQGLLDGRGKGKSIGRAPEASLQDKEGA
Method in brief: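 Competitive binding: test compound displaces radiolabeled MCP-1 from CCR2 on peripheral blood mononuclear cells. IC50 is given as mean ± SD when n = 2 and mean ± SEM when n > 2, with n the number of determinations.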

[3] = Ratio of IC50 for wild type CCR2 to IC50 for CCR2 T292A mutant
[4] = Ratio of IC50 for wild type CCR2 to IC50 for CCR2 E291A mutant
[5] = molecular target: C-C chemokine receptor type 2 (Homo sapiens, UniProt P41597, E291A); assay: Binding affinity to CCR2 E291A mutant
Sequence of C-C chemokine receptor type 2 (Homo sapiens, UniProt P41597, E291A) (P41597 whole entry E291A): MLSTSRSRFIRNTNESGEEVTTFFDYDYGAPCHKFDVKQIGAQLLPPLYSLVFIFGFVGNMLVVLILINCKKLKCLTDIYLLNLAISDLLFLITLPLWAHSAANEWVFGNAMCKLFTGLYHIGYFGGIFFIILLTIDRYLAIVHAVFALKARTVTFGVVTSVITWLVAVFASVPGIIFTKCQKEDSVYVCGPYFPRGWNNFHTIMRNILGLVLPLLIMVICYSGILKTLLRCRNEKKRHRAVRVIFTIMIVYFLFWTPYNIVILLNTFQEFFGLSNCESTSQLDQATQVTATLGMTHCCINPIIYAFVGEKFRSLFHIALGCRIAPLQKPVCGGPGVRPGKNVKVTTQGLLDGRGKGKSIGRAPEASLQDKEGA

[6] = molecular target: C-C chemokine receptor type 2 (Homo sapiens, UniProt P41597, T292A); assay: Binding affinity to CCR2 T292A mutant
Sequence of C-C chemokine receptor type 2 (Homo sapiens, UniProt P41597, T292A) (P41597 whole entry T292A): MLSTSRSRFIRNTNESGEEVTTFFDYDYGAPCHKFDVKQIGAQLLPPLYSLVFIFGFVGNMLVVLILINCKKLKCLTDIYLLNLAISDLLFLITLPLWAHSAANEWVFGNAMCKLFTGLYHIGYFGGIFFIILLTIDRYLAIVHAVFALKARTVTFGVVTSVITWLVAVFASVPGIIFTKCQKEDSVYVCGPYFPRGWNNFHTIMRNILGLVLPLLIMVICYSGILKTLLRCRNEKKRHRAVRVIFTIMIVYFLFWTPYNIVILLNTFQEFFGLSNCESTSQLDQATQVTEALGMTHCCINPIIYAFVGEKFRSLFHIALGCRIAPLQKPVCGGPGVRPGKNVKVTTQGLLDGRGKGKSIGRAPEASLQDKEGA

[7] = molecular target: T2, C-C chemokine receptor type 2; assay: Binding affinity to wild type CCR2
[8] = molecular target: T2, C-C chemokine receptor type 2; assay: Antagonist activity at human CCR2 in PBMCs assessed as inhibition of MCP1-induced calcium flux; assay type: functional
Homo sapiens = species on record: Homo sapiens; assay: Selectivity for human CCR2 over human CCR3

| Structure (SMILES) | inhibition [1] [%] | IC50 [2] [nM] | further results |
| --- | --- | --- | --- |
| Cc1ccc(CN2CC[C@@H](NC(=O)CNC(=O)c3cccc(C(F)(F)F)c3)C2)c(C)c1 |  |  | Ratio IC50 [3]: 30 |
| Nc1ccc(C(F)(F)F)cc1C(=O)NCC(=O)N[C@H]1CCCC[C@H]1NC(=O)c1ccc(S(N)(=O)=O)cc1 (racemic) | 6 | 23 | IC50 [8]: 4.8 nM |
| CC(C)c1ccc(CN[C@@H]2CCCC[C@@H]2NC(=O)CNC(=O)c2cccc(C(F)(F)F)c2)cc1 (racemic) | 55 | 360 | Selectivity ratio (Homo sapiens): 20 |
| O=C(CNC(=O)c1cccc(C(F)(F)F)c1)N[C@H]1CCCC[C@H]1NCc1ccc(C(F)(F)F)cc1 (racemic) | 47 | 400 | Selectivity ratio (Homo sapiens): 20 |
| Cc1ccc(C(=O)N[C@@H]2CCCC[C@@H]2NC(=O)CNC(=O)c2cccc(C(F)(F)F)c2)c(C)c1 (racemic) |  | 4130 | Ratio IC50 [4]: 1.9; IC50 [5]: 7850 nM; IC50 [7]: 4130 nM |
| O=C(CNC(=O)c1cccc(C(F)(F)F)c1)N[C@H]1CCCC[C@@H]1NCc1ccc(Cl)cc1Cl (racemic) |  | 7860 |  |
| Cc1ccc(CN(C)[C@H]2CCCC[C@@H]2NC(=O)CNC(=O)c2cccc(C(F)(F)F)c2)c(C)c1 (racemic) |  | 3010 |  |
| Cc1ccc(CN[C@@H]2CCCC[C@@H]2NC(=O)CNC(=O)c2cccc(C(F)(F)F)c2)c(C)c1 (racemic) | 54 | 2170 |  |
| O=C(CNC(=O)c1cccc(C(F)(F)F)c1)N[C@H]1CCCC[C@@H]1NCc1ccc(Cl)cc1 (racemic) | 50 | 970 |  |
| Cc1cc(C)c(CN[C@H]2CCCC[C@@H]2NC(=O)CNC(=O)c2cccc(C(F)(F)F)c2)c(C)c1 (racemic) |  | 1190 |  |
| Cc1ccc(C(=O)N[C@@H]2CCCC[C@@H]2NC(=O)CNC(=O)c2cccc(C(F)(F)F)c2)cc1 (racemic) | 57 | 550 |  |
| CS(=O)(=O)c1ccc(C(=O)N[C@@H]2CCCC[C@@H]2NC(=O)CNC(=O)c2cccc(C(F)(F)F)c2)cc1 (racemic) | 3 | 87 |  |

More lines, main results first:

| inhibition [1] [%] | IC50 [2] [nM] | Structure (SMILES) | further results |
| --- | --- | --- | --- |
| 54 | 540 | Cc1ccc(CN[C@H]2CCCC[C@@H]2NC(=O)CNC(=O)c2cccc(C(F)(F)F)c2)c(C)c1 |  |
| 37 | 5.1 | CSc1ccc(C(=O)N[C@@H]2CCCC[C@@H]2NC(=O)CNC(=O)c2cc(C(F)(F)F)ccc2NC(=O)NC(C)C)cc1 | Ratio IC50 [3]: 40.5; Ratio IC50 [4]: 0.5; IC50 [5]: 3.7 nM; IC50 [6]: 304 nM; IC50 [7]: 7.5 nM; IC50 [8]: 18 nM |
| 27 | 37 | O=C(CNC(=O)c1cccc(C(F)(F)F)c1)N[C@H]1CCCC[C@H]1NC(=O)c1ccc(I)cc1 | IC50 [8]: 30 nM |
| 39 | 21 | NS(=O)(=O)c1ccc(C(=O)N[C@@H]2CCCC[C@@H]2NC(=O)CNC(=O)c2cccc(C(F)(F)F)c2)cc1 (racemic) | IC50 [8]: 42 nM |
| 50 | 530 | O=C(CNC(=O)c1cccc(C(F)(F)F)c1)N[C@H]1CCCC[C@H]1NCc1ccc(OC(F)(F)F)cc1 (racemic) | Selectivity ratio (Homo sapiens): 20 |
| 10 | 9 | NS(=O)(=O)c1ccc(C(=O)N[C@@H]2CCCC[C@@H]2NC(=O)CNC(=O)c2cc(C(F)(F)F)ccc2NC(=O)C2CCCCC2)cc1 (racemic) | IC50 [8]: 3.7 nM |
| 31 | 64 | CSc1ccc(C(=O)N[C@@H]2CCCC[C@@H]2NC(=O)CNC(=O)c2cccc(C(F)(F)F)c2)cc1 (racemic) | IC50 [8]: 215 nM |
| 24 | 790 | O=C(CNC(=O)c1cccc(C(F)(F)F)c1)N[C@H]1CCCC[C@H]1NCc1ccc(Cl)cc1 (racemic) | Ratio IC50 [4]: 7.9; Selectivity ratio (Homo sapiens): 20; IC50 [5]: 2120 nM; IC50 [7]: 268 nM |
|  | 12000 | O=C(CNC(=O)c1cccc(C(F)(F)F)c1)N[C@H]1CCCC[C@@H]1NC(=O)c1ccc(Cl)cc1 (racemic) |  |
